Measurements as given in ChEMBL document CHEMBL1128227, “Cosalane analogues with enhanced potencies as inhibitors of HIV-1 protease and integrase” (J Med Chem, 1995).
Converted amounts (≈) assume the structure as drawn.

Tests used:
Homo sapiens [1] = species: Homo sapiens; assay: Cytotoxical effect against PBL cell lines was determined by reduction of cellular viability; type: functional
Summary of the method: (§1)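 Compounds tested as ammonium salts. Cytotoxicity in CEM-SS, MT-4 or PBL cultures taken from the reduction in cellular viability. Values are means of at least two separate experiments.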

MT4 [2] = assay: Cytotoxical effect against MT-4 cell lines was determined by reduction of cellular viability; type: functional; conditions: Homo sapiens; summary of the method: as §1
HeLa [3] = assay: Antiviral activity was determined against Respiratory syncytial virus(strain Long) in HeLa cells by measuring concentration required to reduce virus induced cytopathogenicity by 50%.; type: functional, cell-based; conditions: Homo sapiens
Summary of the method: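 RSV cytopathicity in HeLa cells. Compound added immediately after virus infection and left in the culture. Virus-induced cytopathogenicity scored at day 5 post-infection. IC50 in μg/mL.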

[4] = molecular target: Human immunodeficiency virus type 1 protease (Human immunodeficiency virus 1, UniProt Q72874); assay: Inhibition of HIV -1 protease
Summary of the method: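 Purified HIV-1 protease with the peptide substrate Ala-Ser-Glu-Asn-Tyr-Pro-Ile-Val-Glu-amide. Cleavage quantified by reverse-phase HPLC. Compounds tested as ammonium salts. Values are means of at least two experiments.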

Vero [5] = assay: Antiviral activity was determined against Junin virus in Vero cells by measuring concentration required to reduce virus induced cytopathogenicity by 50%.; type: functional, cell-based; conditions: Chlorocebus sabaeus
[6] = molecular target: Human immunodeficiency virus type 1 integrase (Human immunodeficiency virus 1, UniProt Q7ZJM1); assay: Inhibition of HIV -1 Integrase
Summary of the method: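 Purified HIV-1 integrase. 3'-processing and strand-transfer (integration) activities were measured with synthetic double-stranded oligonucleotides mimicking viral DNA ends. Compounds tested as ammonium salts. Values are means of at least two experiments.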

HEL [7] = assay: Antiviral activity was determined against Herpes simplex virus -1 TK- in HEL cells by measuring concentration required to reduce virus induced cytopathogenicity by 50%.; type: functional, cell-based; conditions: Homo sapiens
Homo sapiens [8] = species: Homo sapiens; assay: Inhibition of p24 production in Peripheral blood lymphocytes; type: functional, organism-based
Summary of the method: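 Phytohemagglutinin-stimulated peripheral blood lymphocytes infected with HIV-1 WUJO. Read-out is virion-associated p24 production. Compounds tested as ammonium salts. Values are means of at least two experiments.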

Vero [9] = assay: Antiviral activity was determined against Tacaribe virus in Vero cells by measuring concentration required to reduce virus induced cytopathogenicity by 50%.; type: functional, cell-based; conditions: Chlorocebus sabaeus
HEL [10] = assay: Antiviral activity was determined against Herpes simplex virus -1 TK-/TK+ in HEL cells by measuring concentration required to reduce virus induced cytopathogenicity by 50%.; type: functional, cell-based; conditions: Homo sapiens
HEL [11] = assay: Antiviral activity was determined against (Herpes simplex virus -2) by concentration required to reduce virus induced cytopathogenicity by 50%.; type: functional, cell-based; conditions: Homo sapiens
HEL [12] = assay: Antiviral activity against HEL cells by measuring minimum cytotoxic concentration that causes a microscopically detectable alteration of normal cell morphology after 2 day of treatment.; type: functional; conditions: Homo sapiens, 48 h
HEL [13] = assay: Antiviral activity was determined against Human cytomegalovirus (strain Davis) in HEL cells by measuring concentration required to reduce virus induced cytopathogenicity by 50%.; type: functional, cell-based
HEL [14] = assay: Antiviral activity was determined against Vesicular stomatitis virus in HEL cells by measuring concentration required to reduce virus induced cytopathogenicity by 50%.; type: functional, cell-based; conditions: Homo sapiens
MOLT-4 [15] = assay: Giant cell formation between HIV-1 (HTLV-IIIB) infected HUT-78 cells and uninfected MOLT-4(clone-8)cells; type: functional, cell-based; conditions: Homo sapiens
Summary of the method: (§2)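 Syncytium assay: HUT-78 cells persistently infected with HIV-1 (HTLV-IIIB) or HIV-2 (LAV-2ROD) were co-cultured with uninfected MOLT-4 (clone 8) cells, and giant-cell formation was scored. Compounds tested as ammonium salts. Values are means of at least two experiments.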

CCRF-CEM = assay: Cytotoxical effect against CEM cell lines was determined by reduction of cellular viability; type: functional; conditions: Homo sapiens; summary of the method: as §1
HEL [16] = assay: Antiviral activity was determined against Vaccinia virus in HEL cells by measuring concentration required to reduce virus induced cytopathogenicity by 50%.; type: functional, cell-based; conditions: Homo sapiens
HeLa [17] = assay: Antiviral activity against HeLa cells by measuring minimum cytotoxic concentration that causes a microscopically detectable alteration of normal cell morphology after 2 day of treatment.; type: functional; conditions: Homo sapiens, 48 h
MDCK [18] = assay: Antiviral activity was determined against Influenza virus B(strain Singapore) MDCK cells by measuring concentration required to reduce virus induced cytopathogenicity by 50%.; type: functional, cell-based; conditions: Canis lupus familiaris
Summary of the method: (§3)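 Tested in MDCK cells, with compound applied right after infection and left on. Cytopathic effect of influenza A (Ishikawa) or B (Singapore) was read at day 5 pi. IC50 is the concentration halving cytopathogenicity, in µg/mL.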

MT4 [19] = assay: Viral cytopathicity against HIV -I (HTLV-IIIb) strain determined in MT-4 cells; type: functional, cell-based; conditions: Homo sapiens
HEL [20] = assay: Antiviral activity was determined against Herpes simplex virus -1 in HEL cells by measuring concentration required to reduce virus induced cytopathogenicity by 50%.; type: functional, cell-based; conditions: Homo sapiens
MOLT-4 [21] = assay: Giant cell formation between HIV-2 (LAV-2 rod) infected HUT-78 cells and uninfected MOLT-4(clone-8)cells; type: functional, cell-based; conditions: Homo sapiens; summary of the method: as §2
MDCK [22] = assay: Antiviral activity against MDCK cells by measuring minimum cytotoxic concentration that causes a microscopically detectable alteration of normal cell morphology after 2 day of treatment.; type: functional; conditions: Canis lupus familiaris, 48 h
MDCK [23] = assay: Antiviral activity was determined against Influenza virus A(strain Ishikawa) in MDCK cells by measuring concentration required to reduce virus induced cytopathogenicity by 50%.; type: functional, cell-based; conditions: Canis lupus familiaris; summary of the method: as §3
Vero [24] = assay: Antiviral activity against Vero cells by measuring minimum cytotoxic concentration that causes a microscopically detectable alteration of normal cell morphology after 2 day of treatment.; type: functional; conditions: Chlorocebus sabaeus, 48 h
MT4 [25] = assay: Viral cytopathicity against HIV -2 (LAV-2 rod)strain determined in MT-4 cells; type: functional, cell-based; conditions: Homo sapiens

Human immunodeficiency virus type 1 integrase, sequence (Q7ZJM1 whole entry): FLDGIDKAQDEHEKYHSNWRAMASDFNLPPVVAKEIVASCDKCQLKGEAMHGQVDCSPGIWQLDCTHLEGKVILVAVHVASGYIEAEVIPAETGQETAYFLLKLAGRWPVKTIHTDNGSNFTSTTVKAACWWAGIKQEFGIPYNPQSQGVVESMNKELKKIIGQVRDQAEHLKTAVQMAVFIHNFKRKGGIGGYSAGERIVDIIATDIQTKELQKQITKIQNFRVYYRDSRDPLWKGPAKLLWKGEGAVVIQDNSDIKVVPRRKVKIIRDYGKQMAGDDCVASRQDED

SMILES | CC50 (Homo sapiens [1]) [µM] | CC50 (MT4 [2]) [µM] | IC50 (HeLa [3]) [µg/mL] | IC50 [4] [µM] | IC50 (Vero [5]) [µg/mL] | IC50 [6] [µM] | IC50 (HEL [7]) [µg/mL] | IC50 (Homo sapiens [8]) [µM] | IC50 (Vero [9]) [µg/mL] | IC50 (HEL [10]) [µg/mL] | IC50 (HEL [11]) [µg/mL] | MCC (HEL [12]) [µg/mL] | IC50 (HEL [13]) [µg/mL] | IC50 (HEL [14]) [µg/mL] | IC50 (MOLT-4 [15]) [µM] | CC50 (CCRF-CEM) [µM] | IC50 (HEL [16]) [µg/mL] | IC50 (MT4 [19]) [µM] | IC50 (HEL [20]) [µg/mL] | IC50 (MOLT-4 [21]) [µM] | other results
O=C(O)c1cc(C(=CCC23CC4CC(CC(C4)C2)C3)c2cc(Cl)c(O)c(C(=O)O)c2)cc(Cl)c1O | 185 | > 40 | 4 (≈ 7.73 µM) | 0.37 | > 20 | 7 | > 5 | 148 | > 20 | > 5 | > 20 | 50 | 11 (≈ 21.3 µM) | > 5 | > 40 | 105 | > 5 | > 40 | > 5 | > 40 | MCC (HeLa [17]): 20 µg/mL; IC50 (MDCK [18]): > 4 µg/mL; MCC (MDCK [22]): 4 µg/mL; IC50 (MDCK [23]): > 4 µg/mL; MCC (Vero [24]): 50 µg/mL
CC(CCC=C(c1cc(Cl)c(O)c(C(=O)O)c1)c1cc(Cl)c(O)c(C(=O)O)c1)[C@H]1CC[C@H]2[C@@H]3CC[C@@H]4CCCC[C@]4(C)[C@H]3CC[C@]12C (stereo partly specified) | 135 | 31.4 | 4 (≈ 5.85 µM) | 1.5 | > 5 | 2.2 | > 20 | 39 | > 5 | > 20 | > 20 | 50 | > 20 | > 20 | 24 | 69.5 | 13 (≈ 19 µM) | 27.2 | > 20 | 40 | MCC (HeLa [17]): 100 µg/mL; IC50 (MDCK [18]): > 20 µg/mL; IC50 (MT4 [25]): > 31.3 µM; MCC (MDCK [22]): 20 µg/mL; IC50 (MDCK [23]): > 12 µg/mL; MCC (Vero [24]): 20 µg/mL
CC(C)CCCC(C)[C@H]1CC[C@H]2[C@@H]3CCC4C[C@@H](CCC=C(c5cc(Cl)c(O)c(C(=O)O)c5)c5cc(Cl)c(O)c(C(=O)O)c5)CC[C@]4(C)[C@H]3CC[C@]12C (stereo partly specified) | 67 | > 125 | – | 1.5 | – | 25 | > 20 | 33 | – | 20 (≈ 26 µM) | 7.4 (≈ 9.64 µM) | > 100 | 2.7 (≈ 3.52 µM) | 10 (≈ 13 µM) | 25 | > 200 | > 20 | 1.8 | 10 (≈ 13 µM) | 25 | IC50 (MT4 [25]): 4 µM
CC(C)CCCC(C)[C@H]1CC[C@H]2[C@@H]3CCC4CC(=C(c5cc(Cl)c(O)c(C(=O)O)c5)c5cc(Cl)c(O)c(C(=O)O)c5)CC[C@]4(C)[C@H]3CC[C@]12C (stereo partly specified) | 78 | 36.7 | 20 (≈ 27.6 µM) | 0.35 | 16 (≈ 22 µM) | > 100 | > 20 | 59.3 | 20 (≈ 27.6 µM) | > 20 | 12 (≈ 16.5 µM) | > 50 | 2.35 (≈ 3.24 µM) | > 20 | 24 | > 200 | > 20 | 2.5 | > 20 | 24 | MCC (HeLa [17]): 100 µg/mL; IC50 (MDCK [18]): > 200 µg/mL; IC50 (MT4 [25]): 6 µM; MCC (MDCK [22]): > 200 µg/mL; IC50 (MDCK [23]): 14 µg/mL (≈ 19.3 µM); MCC (Vero [24]): 200 µg/mL
CC(CCC=C(c1cc(Cl)c(O)c(C(=O)O)c1)c1cc(Cl)c(O)c(C(=O)O)c1)[C@H]1CC[C@H]2[C@@H]3CC[C@@H]4CC(F)(F)CC[C@]4(C)[C@H]3CC[C@]12C (stereo partly specified) | 69.5 | 34 | 4 (≈ 5.56 µM) | 0.39 | > 5 | 2.2 | > 20 | 24 | > 5 | > 20 | > 20 | 50 | 11 (≈ 15.3 µM) | > 20 | 8 | 38.5 | 20 (≈ 27.8 µM) | 27.7 | 20 (≈ 27.8 µM) | 24 | MCC (HeLa [17]): 20 µg/mL; IC50 (MDCK [18]): > 12 µg/mL; IC50 (MT4 [25]): 3.5 µM; MCC (MDCK [22]): 12 µg/mL; IC50 (MDCK [23]): > 12 µg/mL; MCC (Vero [24]): 20 µg/mL
